Test results reported in ChEMBL document CHEMBL1126800, “Preparation of substituted N-phenyl-4-aryl-2-pyrimidinamines as mediator release inhibitors” (J Med Chem, 1993).

Species: Homo sapiens
Assay: In vitro inhibition of histamine release from human basophils
Type: functional, organism-based
Procedure, shortened: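 Human basophils separated from leukocytes were incubated with test compound, then challenged with anti-IgE or antigen (Lichtenstein method). Histamine release was measured against controls and blanks. IC50 is the concentration lowering histamine release by 50%.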

Row | SMILES | IC50 (Homo sapiens) [nM] | IC50 [nM]
1 | Nc1cccc(Nc2nccc(-c3cccnc3)n2)c1 | 500 | 
2 | FC(F)(F)c1cccc(Nc2nccc(-c3cccnc3)n2)c1 [listing 1 of 2 here] |  | 700
3 | c1cc(Nc2nccc(-c3ccncc3)n2)cc(-n2ccnc2)c1 [listing 1 of 2 here] |  | 3900
4 | c1ccc(-c2ccnc(Nc3cccc(-n4ccnc4)c3)n2)nc1 |  | 200
5 | FC(F)(F)c1cccc(Nc2nccc(-c3cccnc3)n2)c1 [listing 2 of 2 here] |  | 2100
6 | FC(F)(F)c1cccc(Nc2nccc(-c3ccccn3)n2)c1 [listing 1 of 2 here] |  | 400
7 | c1ccc(Nc2nccc(-c3cccnc3)n2)cc1 |  | 1300
8 | CCOC(=O)c1ccc(Nc2nccc(-c3cccnc3)n2)cc1 | 12400 | 
9 | NS(=O)(=O)c1cccc(Nc2nccc(-c3ccccn3)n2)c1 | 500 | 
10 | Cc1cc(-c2ccco2)nc(Nc2ccccc2)n1 | 17700 | 
11 | Cc1cc(-c2ccccn2)nc(Nc2ccccc2)n1 | 26800 | 
12 | c1cc(Nc2nccc(-c3ccncc3)n2)cc(-n2ccnc2)c1 [listing 2 of 2 here] |  | 600
13 | CC(=O)N(C)c1ccc(Nc2nccc(-c3ccncc3)n2)cc1 | 500 | 
14 | FC(F)(F)c1cccc(Nc2nccc(-c3ccccn3)n2)c1 [listing 2 of 2 here] |  | 2900
15 | Cc1cccc(Nc2nccc(-c3cc(C)oc3C)n2)c1 | 28500 | 
16 | Cc1cc(C)cc(Nc2nc(C)cc(-c3ccco3)n2)c1 | > 24000 | 
17 | Cc1cccc(Nc2nccc(-c3ccco3)n2)c1 | 2100 | 
18 | Cc1cccc(Nc2nccc(-c3cccnc3)n2)c1 | 1500 | 
19 | CCN(CC)CCSc1ccc(Nc2nccc(-c3ccncc3)n2)cc1 | 1000 | 
20 | Nc1cccc(Nc2nccc(-c3ccccn3)n2)c1 | 300 | 
21 | Oc1ccc(Nc2nccc(-c3cccnc3)n2)cc1 | 5100 | 
22 | CC(=O)Nc1ccc(Nc2nccc(-c3ccncc3)n2)cc1 | 5300 | 
23 | CCN(CC)CCOc1ccc(Nc2nccc(-c3ccccn3)n2)cc1 | > 3000 | 
24 | c1coc(-c2ccnc(Nc3ccc(-n4ccnc4)cc3)n2)c1 | 2200 | 
25 | NS(=O)(=O)c1ccc(Nc2nccc(-c3cccnc3)n2)cc1 | 200 | 
26 | CN(C)c1cccc(Nc2nccc(-c3cccs3)n2)c1 | 2400 | 

Row | SMILES | IC50 (Homo sapiens) [nM] | IC50 [nM]
27 | Nc1cccc(Nc2nccc(-c3ccncc3)n2)c1 | 1000 | 
28 | CN(C)c1cccc(Nc2nccc(-c3cccnc3)n2)c1 | 1800 | 
29 | CCN(CC)CCOc1cccc(Nc2nccc(-c3ccncc3)n2)c1 | 600 | 
30 | c1ccc(-c2ccnc(Nc3ccc(-n4ccnc4)cc3)n2)nc1 | 1400 | 
31 | CN(C)c1ccc(Nc2nccc(-c3cccs3)n2)cc1 | 900 | 
32 | CN(C)c1ccccc1Nc1nccc(-c2ccncc2)n1 | 36200 | 
33 | Nc1ccc(Nc2nccc(-c3ccncc3)n2)cc1 |  | 2400
34 | CC1CCN(c2ccc(Nc3nccc(-c4ccco4)n3)cc2)CC1 | 1800 | 
35 | Fc1cccc(Nc2nccc(-c3ccncc3)n2)c1 | 700 | 
36 | CC(=O)c1ccc(Nc2nccc(-c3cccnc3)n2)cc1 | 800 | 
37 | COc1cccc(Nc2nccc(-c3ccsc3)n2)c1 | 1800 | 
38 | CC(=O)Nc1cccc(Nc2nccc(-c3ccncc3)n2)c1 | 2700 | 
39 | CC1CCN(c2ccc(Nc3nccc(-c4ccncc4)n3)cc2)CC1 | 600 | 
40 | Cc1cc(C)cc(Nc2nc(C)cc(-c3ccccn3)n2)c1 | > 24000 | 
41 | CCN(CC)CCOc1cccc(Nc2nccc(-c3ccco3)n2)c1 | 1400 | 
42 | c1cc(-c2ccnc(Nc3ccc(-n4ccnc4)cc3)n2)ccn1 | 7600 | 
43 | CC1CCN(c2cccc(Nc3nccc(-c4cccnc4)n3)c2)CC1 | 1200 | 
44 | CCc1ccc(Nc2nccc(-c3cc(C)oc3C)n2)cc1 | 19200 | 
45 | COc1cccc(Nc2nccc(-c3ccccn3)n2)c1 | 200 | 
46 | COc1cccc(Nc2nccc(-c3cccs3)n2)c1 | 900 | 
47 | Cc1cccc(Nc2nccc(-c3ccc(C)o3)n2)c1 | 2000 | 
48 | CC(=O)Nc1ccc(Nc2nccc(-c3cccnc3)n2)cc1 | 3600 | 
49 | CNc1ccc(Nc2nccc(-c3ccccn3)n2)cc1 | 1400 | 
50 | CCc1cccc(Nc2nccc(-c3ccco3)n2)c1 | 9700 | 
51 | CN(c1ccccc1)c1nccc(-c2ccncc2)n1 | > 24000 | 
52 | NS(=O)(=O)c1cccc(Nc2nccc(-c3ccncc3)n2)c1 | 500 | 
